The values that follow come from ChEMBL document CHEMBL1157903, “Synthesis and structure-activity relationships of 2-aryl-4-oxazolylmethoxy benzylglycines and 2-aryl-4-thiazolylmethoxy benzylglycines as novel, potent PPARalpha selective activators- PPARalpha and PPARgamma selectivity modulation” (Bioorg Med Chem Lett, 2010).

For orientation: EC50 means the concentration at which the effect is half-maximal. For orientation: MRT means the average time that molecules of a dose stay in the body. As usually defined, the bioavailability is dose-corrected exposure relative to a reference, in per cent. For orientation: half-life means the time needed for the level to fall by half in the phase considered.

Series [1] has as its target T1, Peroxisome proliferator-activated receptor alpha (Homo sapiens, UniProt Q07869).
T1 sequence (Q07869 whole entry): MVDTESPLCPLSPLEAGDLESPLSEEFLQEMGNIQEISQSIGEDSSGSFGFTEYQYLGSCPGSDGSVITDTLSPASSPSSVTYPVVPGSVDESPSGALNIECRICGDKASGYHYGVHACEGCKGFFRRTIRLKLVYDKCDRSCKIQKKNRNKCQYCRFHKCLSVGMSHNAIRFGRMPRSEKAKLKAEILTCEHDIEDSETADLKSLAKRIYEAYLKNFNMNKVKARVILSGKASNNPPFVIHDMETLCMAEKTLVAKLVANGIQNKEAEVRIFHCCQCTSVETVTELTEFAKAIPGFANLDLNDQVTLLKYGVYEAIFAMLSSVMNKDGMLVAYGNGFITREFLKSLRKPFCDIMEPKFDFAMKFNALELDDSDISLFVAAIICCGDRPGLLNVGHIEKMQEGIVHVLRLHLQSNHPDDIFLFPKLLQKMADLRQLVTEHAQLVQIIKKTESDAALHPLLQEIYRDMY
Put plainly: Agonist activity against human Gal4-fussed PPARalpha in HEK293 cells by luciferase reporter gene assay. It counts as functional, cell-based. In outline: (§1)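 Transactivation assay in HEK293 cells with a luciferase reporter. After cell lysis, luciferin is added and luminescence is read. EC50 is the ligand concentration giving half-maximal fold induction. Maximal efficacy is expressed as % of standards, with fenofibrate at 100 µM = 100% for PPARα and rosiglitazone at 1 µM = 100% for PPARγ. Data are normalized to known agonists at 1 µM.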
Background: In a reporter assay the amount or activity of a reporter protein is the signal.

Series [2] can be described thus: Mean retention time in Sprague-Dawley rat at 5 mg/kg, iv and 10 mg/kg, po. Type of series: ADME, organism-based. The following applies: in vivo. In outline: (§2)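 Male Sprague-Dawley rats (n = 2) given 5 mg/kg IV and 10 mg/kg PO. Vehicle: 10% NMP, 20% PEG-400, 70% potassium phosphate buffer.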
A short description of series [3]: Drug level in hamster liver at 10 mg/kg, po. Further details: dose 10 mg/kg, route oral. Conditions: cricetinae, in vivo, read-out: Drug uptake. It counts as ADME, organism-based. In outline: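 High-fat-fed hamsters (2 weeks on diet), 10 mg/kg po once daily for 21 days (n = 8). Vehicle: 5% cremophor/10% NMP/5% EtOH/80% water. Liver drug level taken 1 h post-dose in the fed state.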

Series [4] can be described thus: Volume of distribution at steady state Sprague-Dawley rat at 5 mg/kg, iv and 10 mg/kg, po. It counts as ADME, organism-based. Conditions: in vivo, read-out: Vdss. In outline:
as §2

Series [5] is described as follows: Agonist activity at hamster PPARalpha. It counts as functional, Cricetulus griseus.
Series [6] addresses T2, Peroxisome proliferator-activated receptor gamma (Homo sapiens) (UniProt P37231).
T2 sequence (whole entry): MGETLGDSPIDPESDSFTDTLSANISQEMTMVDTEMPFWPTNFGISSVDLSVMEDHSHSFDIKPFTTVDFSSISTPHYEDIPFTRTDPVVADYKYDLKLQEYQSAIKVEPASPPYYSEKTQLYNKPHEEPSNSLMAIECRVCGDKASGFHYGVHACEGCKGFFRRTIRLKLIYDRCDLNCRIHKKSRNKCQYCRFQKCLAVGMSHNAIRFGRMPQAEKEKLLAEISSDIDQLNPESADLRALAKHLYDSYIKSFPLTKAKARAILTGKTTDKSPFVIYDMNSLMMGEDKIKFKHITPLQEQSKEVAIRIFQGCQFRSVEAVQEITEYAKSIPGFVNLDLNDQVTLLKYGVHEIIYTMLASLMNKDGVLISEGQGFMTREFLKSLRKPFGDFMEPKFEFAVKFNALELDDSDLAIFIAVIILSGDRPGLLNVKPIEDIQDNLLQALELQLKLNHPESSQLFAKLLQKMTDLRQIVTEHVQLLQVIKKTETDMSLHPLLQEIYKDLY
The series can be described thus: Agonist activity against human Gal4-fussed PPARgamma by luciferase reporter gene assay relative to rosiglitazone.

Series [7] can be described thus: Clearance in Sprague-Dawley rat at 5 mg/kg, iv and 10 mg/kg, po. It counts as ADME, organism-based. Conditions: in vivo. In outline:
as §2

For series [8], the system named is Hamster. The series can be described thus: Antidyslipidemic activity in hamster assessed as decrease in HDL level at 10 mg/kg, po. Type of series: functional, Cricetinae. Further details: scale not given: the % may be the effect or the level left. A digest of the protocol:
(§3)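 Hamsters kept on high-fat diet for 2 weeks, then dosed 10 mg/kg by oral gavage once daily for 21 days (n = 8). Vehicle: 5% cremophor, 10% NMP, 5% EtOH, 80% water. HDL-c and TG measured at study end. Statistics by Dunnett test, p < 0.05.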

Series [9] in a line: Oral bioavailability in Sprague-Dawley rat at 10 mg/kg. It counts as ADME, organism-based. Conditions: in vivo. In outline:
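Male Sprague-Dawley rats (n = 2). Oral dose 10 mg/kg, with 5 mg/kg IV for comparison. Vehicle: 10% NMP, 20% PEG-400, 70% potassium phosphate buffer.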

Series [10] can be described thus: Half life in Sprague-Dawley rat at 5 mg/kg, iv and 10 mg/kg, po. It counts as ADME, organism-based. The following applies: in vivo. In outline:
as §2

The test system of series [11] is Hamster. Put plainly: Induction of PDK4 mRNA level in hamster liver at 10 mg/kg, po after 6 hrs relative to fenofibrate. It counts as functional, Cricetinae. A digest of the protocol:
(§4)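 Single oral dose of 10 mpk in hamsters, with fenofibrate reference at 100 mpk. Liver PDK4 and HD mRNA measured at 6 h post-dose. Values expressed relative to fenofibrate, set as 100%.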

For series [12], the system named is Hamster. The series can be described thus: Antidyslipidemic activity in hamster assessed as decrease in triglyceride level at 10 mg/kg, po. Further details: scale not given: the % may be the effect or the level left. It counts as functional, Cricetinae. In outline:
as §3

Series [13] has as its target T3, Peroxisome proliferator-activated receptor alpha (Homo sapiens) (UniProt Q07869).
T3 sequence (whole entry): T1 sequence (Q07869 whole entry)
The series can be described thus: Agonist activity against human Gal4-fussed PPARalpha by luciferase reporter gene assay relative to finofibrate. Type of series: functional. In outline: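 Gal4-fused human PPARα transactivation in HEK293 cells with a luciferase reporter, read as luminescence after cell lysis and luciferin addition. EC50 is the ligand concentration (µM) giving half-maximal fold induction. Maximal efficacy is expressed as a percentage of fenofibrate at 100 µM (set as 100%). Intrinsic activity is the response at 1 µM as a percentage of the standard at 1 µM.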

For series [14], the system named is Hamster. Put plainly: Induction of hydrase mRNA level in hamster liver at 10 mg/kg, po after 6 hrs relative to fenofibrate. Type of series: functional, Cricetinae. A digest of the protocol: as §4
The target of series [15] is T4, Peroxisome proliferator-activated receptor gamma (Homo sapiens, UniProt P37231).
T4 sequence (P37231 whole entry): T2 sequence (whole entry)
Put plainly: Agonist activity against human Gal4-fussed PPARgamma in HEK293 cells by luciferase reporter gene assay. It counts as functional, cell-based. A digest of the protocol: as §1

The species entered for a further series is Cricetulus griseus. Put plainly: Agonist activity at hamster PPARalpha relative to fenofibrate. Type of series: functional.
The nature of series [16]: Drug level in hamster plasma at 10 mg/kg, po. Type of series: ADME, organism-based. Further details: dose 10 mg/kg, route oral. The following applies: cricetinae, in vivo, read-out: Drug uptake. In outline:
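High-fat-fed hamsters (2 weeks on diet), 10 mg/kg po once daily for 21 days (n = 8). Vehicle: 5% cremophor/10% NMP/5% EtOH/80% water. Plasma drug level taken in the fasted state at 18 h post-dose.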

`COC(=O)N(CC(=O)O)Cc1cccc(OCc2coc(-c3ccc(Cl)cc3)n2)c1`: the EC50 came out at 64 nM in series [1], 979 nM in [5] and 9190 nM in series [15]. Also, in [2], the MRT came to 10.7 h. Moreover, the concentration in series [3] came out at 83.8 µM; in series [16], 72.9 µM. Further, in series [4], the Vd was 0.2 L/kg. Also, the Emax in series [6] was determined as 46%; in series [13], 78%; in the series filed under Cricetulus griseus it was 84%. This molecule also showed a clearance in [7] of 0.7 mL/min/kg. Besides, the Activity in the series on Hamster [8] is listed as 44%; in the series with Hamster [11], 505%; with Hamster [12] it was 84%; in the series with Hamster [14], 192%. For the same molecule, in series [9], the bioavailability was 75%. Moreover, the half-life in series [10] is 4.6 h.
